In the library only some 1.2% were active in any assay of this set; here they are far more common.
Runt-CBFb FRET: inhibitors of human RUNX1 Runt domain binding to CBFb; Q01196+Q13951; Cerulean-Runt/Venus-CBFb FRET ratio 530/480, 1 h; inhibition, % at 20 µM; hit rate 0.46% among 220,000; AID 1496;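 active means inhibition over about 50% at 20 µM in the single-dose screen, limit read from the data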;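 further: 0% = DMSO wells and 100% = excess unlabeled CBFb competitor control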
Target sequence (Q01196 whole entry, looked up, the tested form may be a part): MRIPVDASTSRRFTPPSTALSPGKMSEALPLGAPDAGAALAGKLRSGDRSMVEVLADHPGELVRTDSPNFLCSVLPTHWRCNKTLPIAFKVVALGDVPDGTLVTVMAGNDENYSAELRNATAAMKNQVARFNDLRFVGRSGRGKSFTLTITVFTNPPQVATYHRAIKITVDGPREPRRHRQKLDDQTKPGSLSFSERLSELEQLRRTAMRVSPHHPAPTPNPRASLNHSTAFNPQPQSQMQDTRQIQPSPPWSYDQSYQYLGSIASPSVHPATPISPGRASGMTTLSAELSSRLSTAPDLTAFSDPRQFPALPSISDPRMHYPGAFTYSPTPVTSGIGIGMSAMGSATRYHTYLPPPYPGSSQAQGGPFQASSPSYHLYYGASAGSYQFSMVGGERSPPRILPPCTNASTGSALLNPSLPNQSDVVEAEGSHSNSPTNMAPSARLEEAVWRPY
Target sequence (Q13951 whole entry, looked up, the tested form may be a part): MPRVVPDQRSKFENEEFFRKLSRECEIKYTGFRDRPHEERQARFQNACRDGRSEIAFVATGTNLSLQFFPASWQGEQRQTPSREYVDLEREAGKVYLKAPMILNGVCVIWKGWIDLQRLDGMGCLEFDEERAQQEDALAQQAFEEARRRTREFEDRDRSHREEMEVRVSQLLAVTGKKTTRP
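Buffer or medium: Tris pH 7.5 buffer with BSA. Assay system: Cerulean-labeled Runt domain protein. Amount: each fluorescent fusion protein 100 nM. Read-out basis: loss of energy transfer signal. Incubation: 1 h compound exposure, room temperature. Probe or stimulus: Venus-CBFb binding partner, 100 nM. Detection: FRET, excitation 422 nm, emission at 530 and 480 nm.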
RanGTP-Impb inh: inhibitors of RanGTP-importin-beta interaction, primary screen, biochemical, FRET, CFP-Ran, YFP-importin-beta, homogeneous; hit rate 1.1% among 300,000; cell-free CFP-Ran/YFP-importin-beta FRET ratio; inhibition, % (test concentration not listed);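 active means more than half of the replicate wells show a fall in the fluorescence ratio signal beyond about 16%, limit read from the data, passing the limit was not always enough; inconclusive means exactly half of the replicate wells pass the set limit; inactive means fewer than half of replicates pass the limit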;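 further: 0% = DMSO wells and 100% = Ran loaded with GDP instead of GTP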
Runt-SMMHC FRET: Runt domain-CBFb-SMMHC interaction inhibition; Q01196+Q13951; Cerulean-Runt/Venus-CBFb-SMMHC FRET ratio 530/480, 1 h; inhibition, % at 20 µM; hit rate 0.74% among 220,000; AID 1434;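 active means mean inhibition across duplicate retests at 20 µM reaching about 50%, limit read from the data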;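 further: 0% = DMSO wells and 100% = wells with excess untagged CBFb-SMMHC; inhibitors lower the FRET ratio by blocking Runt binding to CBFb-SMMHC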
CaV13 FRET inh: Disruptors of the CACNA1D IQ motif to Ca2+-dependent inactivation inhibitor domain association, primary screening, Förster resonance energy transfer in intact living … | AID 743397 | hit rate 0.098% among 340,000 | inhibition, % at 12.3 µM | HEK cells, CFP/YFP FRET ICDI-IQ, plate reader, 10 min; percent FRET-ratio fall versus neutral wells;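 active means mean replicate inhibition of at least 30% and at least 1% of replicates passing that level; inconclusive means only one of the two criteria is met; inactive means neither criterion is met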;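 further: 0% = median of the neutral control wells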
Runt-CBFb TRFRET: Runt-CBFb binding inhibition; shares compounds with Runt-CBFb FRET; hit rate 20% among 480; inhibition, % at 20 µM; TR-FRET RUNX1 Runt domain-CBFb binding; AID 1502; in the data active means inhibition above about 40%
YIC FRET counter: counter-screen: alters YIC FRET probe signal; shares compounds with RanGTP-Impb inh; Purified YIC probe, intramolecular FRET ratio YFP/CFP; IC50, µM; hit rate 40% among 1,000;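 active means fitted half-maximal inhibitory concentration no more than tenfold above the top dose tested; inconclusive means flat fit with 30 to 70% activity, or poor fit; inactive means half-maximal concentration beyond tenfold above the top dose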
* marks the source's active call; other numbers are inactive results; ? = inconclusive; · = not tested or not shown.

SMILES | Runt-CBFb FRET | RanGTP-Impb inh | Runt-SMMHC FRET | CaV13 FRET inh | Runt-CBFb TRFRET | others
CCOc1ccc(Nc2nc(Cc3nnc(SCC(=O)c4ccc(C)c(C)c4)o3)cs2)cc1 | 3.5 | -4.0 | -0.4 | -9.3 | ·
O=C(C[n+]1ccccc1)N/N=C/c1cc(Br)cc(Br)c1O | · | -2.9 | · | · | ·
O=C(CC1Sc2ccccc2NC1=O)OCc1cc(=O)oc2cc(O)ccc12 (centres undefined) | 62.0* | ? | · | -4.7 | 48.9*
Cc1[nH]c2ccccc2c1SCC(=O)O | 69.7* | -3.6 | -9.4 | · | -28.2
Cc1cc(C(=O)OC(C(=O)Nc2ccc(C)c(Cl)c2)c2ccccc2)c(C)o1 (centres undefined) | 64.6* | -0.6 | 10.2 | -4.1 | -11.2
N#C/C(=C\c1ccco1)C(=O)Nc1cccc2ncccc12 | 61.0* | 9.1 | 29.0 | 41.5* | -7.4
CCOC(=O)C1=C(C)N(CC)C(=S)NC1c1ccccc1OC(F)F (centres undefined) | -3.6 | -1.0 | 0.7 | -1.9 | ·
O=C(N/N=C/c1cc([N+](=O)[O-])cc([N+](=O)[O-])c1O)/C(=C\c1cccs1)NC(=O)c1ccccc1 | -4.1 | 2.9 | -6.4 | -5.9 | ·
CCCCOCC1CN(CCCC)S(=O)(=O)c2c(Oc3ccc(C(C)C)cc3)cccc2O1 (centres undefined) | · | · | · | -7.4 | ·
CC(C)CCC(=O)N1CCC(N2CCC(C(=O)NCc3ccccn3)CC2)CC1 | · | 3.1 | · | -3.9 | ·
Fc1ccc(-c2ccnc(=S)[nH]2)cc1 | 52.1* | -0.2 | 34.2 | -6.5 | 2.3
COc1c(O)c(O)c2oc(-c3ccccc3)cc(=O)c2c1OC | 57.6* | -2.3 | 52.8* | · | 64.8*
O=C(CNCc1ccccc1)Nc1ccc(Cl)cc1 | · | 0.1 | · | -18.5 | ·
COc1cccc(OC)c1C(=O)NC(=S)NCc1cccnc1 | · | 1.4 | · | -5.6 | ·
CCCn1c(=N)c(C(=O)NCc2ccc3c(c2)OCO3)cc2c(=O)n3cccc(C)c3nc21 | 71.0* | 40.2* | 99.3* | -6.0 | -23.6 | YIC FRET counter=14.6*
Cc1noc(C)c1NC(=O)Nc1ccc2c(c1)C(=O)N([C@H](C)CO)C[C@@H](C)[C@@H](CN(C)C(=O)Nc1c(C)noc1C)OCCCC[C@@H](C)O2 | · | · | · | · | · | YIC FRET counter=>50
CCN1CCN(Cc2c(O)c(Cl)cc3c(C)cc(=O)oc23)CC1 | 93.9* | 27.0* | 167.9* | -3.6 | 18.1 | YIC FRET counter=38.8*
COc1cc(C)c(NC(=O)C(=S)NCCc2ccccc2)cc1C | 51.4* | -1.8 | 34.3 | 0.8 | 15.3
CCN(CC)CCCNC(=O)CN1N=C(c2ccc(OC)cc2)CCC1=O | · | -2.4 | · | -2.9 | ·
C=CCN1C(=O)/C(=C2/Sc3ccc(OC)cc3N2C)SC1=NCc1ccccc1 | 51.2* | 1.1 | 36.6 | -6.9 | 10.5
CCOc1ccc2nc(SCC#N)c(C#N)cc2c1 | 3.0 | -1.0 | -7.5 | · | ·
COc1ccccc1OCCNC(=O)c1ccc(C)o1 | · | 1.1 | · | -7.2 | ·
COC(=O)c1ccc2nc(NC(=O)C3CCCCC3)sc2c1 | -2.6 | -2.6 | -0.7 | -4.4 | ·
CCOC(=O)c1sc(Nc2nc3c(OC)cccc3s2)nc1C | 84.1* | 2.1 | 81.7* | -4.0 | 4.7
O=C(O)C[C@@H]1C(=O)O[C@@H]2C(COC(=O)c3cc(O)c(O)c(O)c3)O[C@@H](OC(=O)c3cc(O)c(O)c(O)c3)[C@@H](OC(=O)c3cc(O)c(O)c4c3[C@H]1[C@H](O)C(=O)O4)[C@H]2OC(=O)c1cc(O)c(O)c(O)c1 (some centres undefined) | 50.9* | · | 3.8 | · | 48.8*
SMILES | Runt-CBFb FRET | RanGTP-Impb inh | Runt-SMMHC FRET | CaV13 FRET inh | Runt-CBFb TRFRET | others
Cc1c(O)ccc2c3c(c(=O)oc12)CCC(C)C3 (centres undefined) | 66.1* | 37.2* | 118.0* | 3.0 | 19.7 | YIC FRET counter=14*
COCCCNC(=S)NCCCNc1nc2cc3c(cc2cc1C#N)OCO3 | 78.1* | 53.1* | 140.5* | -2.4 | 26.9
C=CCN1C(=O)c2ccc(C(=O)NCCc3ccc(F)cc3)cc2C1=O | · | 2.5 | · | · | ·
O=C(O)CN1C(=O)/C(=C/c2ccc(SCc3ccccc3)o2)SC1=S | 70.5* | · | 31.5 | -117.6 | 3.6
O=C(O)C1CCCN1S(=O)(=O)c1cccc(S(=O)(=O)N2CCCC2C(=O)O)c1 (centres undefined) | · | 3.1 | · | -6.3 | ·
CCn1c(C)c(C(C)=O)c(N2CCN(c3ccccn3)CC2)nc1=S | 51.8* | 45.3* | 99.9* | -7.8 | -4.2
Nc1nc2ccc(S(=O)(=O)N3CCCCC3)cc2s1 | 56.5* | -4.6 | 55.6 | -7.5 | 6.4
COc1cc(C2C3=C(CC(C)(C)CC3=O)Nc3c2c(=O)[nH]c(=O)n3Cc2ccccc2)ccc1O (centres undefined) | 76.0* | ? | 115.3* | -0.4 | 5.9
COc1ccccc1N1CCN(Cc2ccsc2)CC1 | 54.0* | 6.5 | 1.3 | -3.9 | -5.9
C[C@@H]1CCCCO[C@@H](CN(C)C(=O)CCC(F)(F)F)[C@@H](C)CN([C@@H](C)CO)C(=O)c2cc(NC(=O)CCC(F)(F)F)ccc2O1 | · | · | · | · | · | YIC FRET counter=>50
COc1ccc(C(CCN2CCN(c3ccccc3)CC2)c2c(OC)cc(OC)c3c(-c4ccccc4)cc(=O)oc23)cc1 (centres undefined) | 55.2* | 4.3 | -2.9 | -9.9 | -2.5
CCCOc1ccc([C@@H]2C3CN(C(=O)OCC)CC=C3C(C#N)=C(N)C2(C#N)C#N)cc1OC (some centres undefined) | -0.2 | 5.1 | 8.0 | -3.2 | ·
O=C(CSc1ncnc2ccccc12)c1ccco1 | 59.0* | ? | 115.8* | · | 41.9*
Cc1ccc(C(=O)Nc2ccc(S(=O)(=O)N3CCOCC3)cc2)cc1Br | · | 3.9 | · | -3.2 | ·
CCOC(=O)C1C(=O)C=C(c2ccc(C)cc2)CC1c1ccco1 (centres undefined) | 10.2 | ? | 10.1 | -4.7 | ·
COc1cc(C(=O)NNC(=O)c2cc(=O)[nH]c3ccccc23)cc(OC)c1OC | · | -0.7 | · | · | ·
Cc1cccnc1Nc1nc(-c2ccc(O)c(O)c2)cs1 | 64.6* | 0.6 | 51.6* | -9.9 | -22.5
CN1CCN(c2cc(-c3ccccc3)nc3cc(-c4ccc(F)cc4)nn23)CC1 | -5.5 | 0.3 | 2.9 | -0.3 | ·
Cc1cc(=O)oc2c(CN3CCC(C)CC3)c(O)c(Cl)cc12 | 77.2* | · | 140.2* | -2.9 | 41.2*
O=C(NC(=S)Nc1cccc2ncccc12)c1ccco1 | 6.1 | 5.1 | 0.3 | 1.2 | ·
N#Cc1c(N)sc(=S)c2c1CCN(Cc1ccccc1)C2 | 25.4 | · | 31.2 | · | ·
CCOC(=O)c1cc2c(=O)n3cccc(C)c3nc2n(CCOC)c1=NC(C)=O | 94.5* | 70.4* | 87.4* | -1.9 | -3.4
COc1ccc2cc(-c3nc4ccccc4n3C)c(=O)oc2c1 | 59.5* | 43.6* | 127.1* | -7.2 | 24.3 | YIC FRET counter=11*
COc1ccc(OCC2CN(C3CCCC3)S(=O)(=O)CCO2)cc1 (centres undefined) | · | · | · | -3.1 | ·
Cc1c(C)c2cc(Cl)c(O)c(CN3CCCC(C)C3)c2oc1=O (centres undefined) | 83.6* | ? | 139.4* | -5.1 | 32.6
COCCn1c(SCC(=O)Nc2ccc(Cl)cn2)nnc1-c1ccncc1 | -0.2 | · | 0.2 | -2.1 | ·
C#CCOc1coc(COC(=O)c2ccccc2)cc1=O | · | -0.9 | · | -10.0 | ·
COc1ccc(/C=N/NC(=O)c2cc(O)c(O)c(O)c2)cc1Cn1cc([N+](=O)[O-])cn1 | 53.8* | 8.5 | 48.7 | -20.9 | -5.1

Screening data: PubChem BioAssay, several laboratories
